The species named for test [1] is Homo sapiens. Nature of the test: Concentration required to inhibit the rate of platelet aggregation by 50% was determined with human gel filtered platelets (GFP). Format: functional. The method, boiled down: (§1)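 Light-transmittance aggregometry at 37 °C on human gel-filtered platelets (2 × 10^8 platelets/mL) with 0.1 mg/mL human fibrinogen and 1 mM CaCl2; 10 μM ADP added last to start aggregation.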

Test [2] has as its system Canis familiaris. Nature of the test: Ex vivo antiplatelet activity was assessed following oral administration at a dose of 1 mg/kg to dogs in the presence of 10 uM of ADP and 1 uM of epinephrine at 90 min. Format: functional. To be noted: Canis lupus familiaris, 1.5 h. The method, boiled down: (§2)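 Four conscious mongrel dogs in slings, single oral 1.0 mg/kg crystalline solid in gelatin capsules; citrated venous blood (3.8% citrate) taken at baseline and 20–1440 min. PRP aggregation to ADP or collagen, each with 1 μM epinephrine, as % inhibition vs baseline. Mean ± SEM, n = 4.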

Test [3] deals with Canis familiaris. Nature of the test: Ex vivo antiplatelet activity was assessed following oral administration at a dose of 1 mg/kg to dogs in the presence of 10 uM of ADP and 1 uM of epinephrine at 300 min. Format: functional. To be noted: Canis lupus familiaris, 5 h. The method, boiled down:
as §2

Test [4] is filed under the species Canis familiaris. Nature of the test: In vitro concentration required to inhibit the rate of dog platelet aggregation (in platelet rich plasma) by 50% was determined in presence of 10 uM of ADP and 1 uM of epinephrine. Format: functional. As to conditions: Canis lupus familiaris. The method, boiled down: (§3)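 PRP from blood spun at 150g for 5 min, count set to 200 000 cells/mm3 with PPP; 300 μL held 3 min at 37 °C before agonist. Aggregation read as % change in light transmission, PPP = 100%; inhibition relative to baseline response. Mean ± SE, n = 3–7.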

The species entered for test [5] is Homo sapiens. Nature of the test: In vitro concentration required to inhibit the rate of human platelet aggregation (in platelet rich plasma) by 50% was determined in presence of 10 ug/mL of collagen. Format: functional. The method, boiled down: as §3
The test system of test [6] is Canis familiaris. Nature of the test: Ex vivo antiplatelet activity was assessed following oral administration at a dose of 1 mg/kg to dogs in the presence of 10 uM of ADP and 1 uM of epinephrine at 40 min. Format: functional. To be noted: Canis lupus familiaris. The method, boiled down:
as §2

Test [7] relates to Canis familiaris. Nature of the test: Ex vivo antiplatelet activity was assessed following oral administration at a dose of 1 mg/kg to dogs in the presence of […] and 1 uM of epinephrine at 300 min. Format: functional. To be noted: Canis lupus familiaris, 5 h. In short, it runs like this: as §2
A short description of test [8]: In vitro concentration required to inhibit the rate of chimp platelet aggregation (in platelet rich plasma) by 50% was determined in presence of 10 ug/mL of collagen. Format: functional. To be noted: Pan troglodytes. In short, it runs like this: as §3
Test [9] concerns Canis familiaris. The experiment in a line: Ex vivo antiplatelet activity was assessed following oral administration at a dose of 1 mg/kg to dogs in the presence of 10 uM of ADP and 1 uM of epinephrine at 20 min. Format: functional. To be noted: Canis lupus familiaris. In short, it runs like this:
as §2

In test [10] the test system is Canis familiaris. Nature of the test: Ex vivo antiplatelet activity was assessed following oral administration at a dose of 1 mg/kg to dogs in the presence of 10 uM of collagen and 1 uM of epinephrine at 90 min. Format: functional. To be noted: Canis lupus familiaris, 1.5 h. In short, it runs like this:
as §2

Test [11] concerns Canis familiaris. Nature of the test: Ex vivo antiplatelet activity was assessed following oral administration at a dose of 1 mg/kg to dogs in the presence of 10 uM of ADP and 1 uM of epinephrine at 0 min. Format: functional. To be noted: Canis lupus familiaris, 0 h. In short, it runs like this: as §2
Test [12] is filed under the species Homo sapiens. Nature of the test: In vitro concentration required to inhibit the rate of human platelet aggregation (in platelet rich plasma) by 50% was determined in presence of 10 uM of ADP. Format: functional. The method, boiled down:
as §3

Test [13] relates to Canis familiaris. Nature of the test: Ex vivo antiplatelet activity was assessed following oral administration at a dose of 1 mg/kg to dogs in the presence of […] and 1 uM of epinephrine at 200 min. Format: functional. As to conditions: Canis lupus familiaris. In short, it runs like this: as §2
The species named for test [14] is Homo sapiens. Nature of the test: In vitro concentration required to inhibit the rate of human platelet aggregation (in platelet rich plasma) by 50% was determined in presence of 10 uM of epinephrine. Format: functional. In short, it runs like this:
as §3

The species named for test [15] is Homo sapiens. The experiment in a line: Concentration required to inhibit platelet aggregation by 50%. Format: functional. The method, boiled down:
as §1

A short description of test [16]: In vitro concentration required to inhibit the rate of chimp platelet aggregation (in platelet rich plasma) by 50% was determined in presence of 20 uM of ADP. As to conditions: Pan troglodytes. Format: functional. The method, boiled down: as §3
Test [17] is filed under the species Homo sapiens. The experiment in a line: In vitro concentration required to inhibit the rate of human platelet aggregation (in platelet rich plasma) by 50% was determined in presence of 0.5 U/mL of thrombin and 1 mM GPRP. Format: functional. The method, boiled down:
as §3

Test [18] concerns Canis familiaris. Nature of the test: Ex vivo antiplatelet activity was assessed following oral administration at a dose of 1 mg/kg to dogs in the presence of 10 uM of ADP and 1 uM of epinephrine at 250 min. Format: functional. As to conditions: Canis lupus familiaris. The method, boiled down:
as §2

In test [19] the test system is Canis familiaris. Nature of the test: Ex vivo antiplatelet activity was assessed following oral administration at a dose of 1 mg/kg to dogs in the presence of 10 uM of ADP and 1 uM of epinephrine at 150 min. Format: functional. To be noted: Canis lupus familiaris, 2.5 h. The method, boiled down: as §2
For test [20], the system named is Canis familiaris. The experiment in a line: Ex vivo antiplatelet activity was assessed following oral administration at a dose of 1 mg/kg to dogs in the presence of […] and 1 uM of epinephrine at 150 min. Format: functional. To be noted: Canis lupus familiaris, 2.5 h. The method, boiled down:
as §2

For test [21], the species on record is Canis familiaris. Nature of the test: In vitro concentration required to inhibit the rate of dog platelet aggregation (in platelet rich plasma) by 50% was determined in presence of 10 ug/mL of collagen and 1 uM of epinephrine. Format: functional. To be noted: Canis lupus familiaris. The method, boiled down:
as §3

The subject of test [22] is Canis familiaris. The experiment in a line: Ex vivo antiplatelet activity was assessed following oral administration at a dose of 1 mg/kg to dogs in the presence of 10 uM of collagen and 1 uM of epinephrine at 350 min. Format: functional. As to conditions: Canis lupus familiaris. The method, boiled down: as §2
Test [23] has as its system Canis familiaris. The experiment in a line: Ex vivo antiplatelet activity was assessed following oral administration at a dose of 1 mg/kg to dogs in the presence of 10 uM of ADP and 1 uM of epinephrine at 1440 min. Format: functional. As to conditions: Canis lupus familiaris, 24 h. In short, it runs like this: as §2
Test [24] has as its system Canis familiaris. Nature of the test: Ex vivo antiplatelet activity was assessed following oral administration at a dose of 1 mg/kg to dogs in the presence of […] and 1 uM of epinephrine at 70 min. Format: functional. As to conditions: Canis lupus familiaris. In short, it runs like this: as §2
The species named for test [25] is Canis familiaris. Nature of the test: Whole blood platelet count was determined as delta% from baseline. Format: functional, Canis lupus familiaris. The method, boiled down: (§4)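 Dogs given 1.0 mg/kg orally by capsule (n = 4); 1 mL citrated venous blood per time point (baseline to 1440 min) counted on an automated hematology analyzer; reported as 10^3/μL and Δ% from baseline, mean ± SEM.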

In test [26] the test system is Canis familiaris. Nature of the test: Ex vivo antiplatelet activity was assessed following oral administration at a dose of 1 mg/kg to dogs in the presence of […] and 1 uM of epinephrine at 250 min. As to conditions: Canis lupus familiaris. Format: functional. In short, it runs like this: as §2
For test [27], the system named is Canis familiaris. The experiment in a line: Ex vivo antiplatelet activity was assessed following oral administration at a dose of 1 mg/kg to dogs in the presence of 10 uM of collagen and 1 uM of epinephrine at 480 min. Format: functional. As to conditions: Canis lupus familiaris, 8 h. The method, boiled down:
as §2

Test [28] is filed under the species Canis familiaris. Nature of the test: Whole blood platelet count was determined in 10e3/uL. Format: functional, Canis lupus familiaris. The method, boiled down: as §4
In test [29] the test system is Canis familiaris. Nature of the test: Ex vivo antiplatelet activity was assessed following oral administration at a dose of 1 mg/kg to dogs in the presence of 10 uM of ADP and 1 uM of epinephrine at 350 min. Format: functional. As to conditions: Canis lupus familiaris. The method, boiled down: as §2
Test [30] has as its system Canis familiaris. The experiment in a line: Ex vivo antiplatelet activity was assessed following oral administration at a dose of 1 mg/kg to dogs in the presence of 10 uM of collagen and 1 uM of epinephrine at 40 min. Format: functional. To be noted: Canis lupus familiaris. The method, boiled down:
as §2

Test [31] relates to Canis familiaris. The experiment in a line: Ex vivo antiplatelet activity was assessed following oral administration at a dose of 1 mg/kg to dogs in the presence of […] and 1 uM of epinephrine at 1440 min. Format: functional. To be noted: Canis lupus familiaris, 24 h. In short, it runs like this: as §2
In test [32] the test system is Canis familiaris. Nature of the test: Ex vivo antiplatelet activity was assessed following oral administration at a dose of 1 mg/kg to dogs in the presence of 10 uM of ADP and 1 uM of epinephrine at 70 min. Format: functional. As to conditions: Canis lupus familiaris. In short, it runs like this:
as §2

For test [33], the system named is Canis familiaris. Nature of the test: Ex vivo antiplatelet activity was assessed following oral administration at a dose of 1 mg/kg to dogs in the presence of 10 uM of ADP and 1 uM of epinephrine at 480 min. Format: functional. As to conditions: Canis lupus familiaris, 8 h. In short, it runs like this: as §2
Test [34] has as its system Canis familiaris. The experiment in a line: Ex vivo antiplatelet activity was assessed following oral administration at a dose of 1 mg/kg to dogs in the presence of […] and 1 uM of epinephrine at 0 min. Format: functional. As to conditions: Canis lupus familiaris, 0 h. In short, it runs like this:
as §2

Test [35] has as its system Canis familiaris. The experiment in a line: Ex vivo antiplatelet activity was assessed following oral administration at a dose of 1 mg/kg to dogs in the presence of […] and 1 uM of epinephrine at 20 min. Format: functional. To be noted: Canis lupus familiaris. The method, boiled down:
as §2

The subject of test [36] is Canis familiaris. Nature of the test: Ex vivo antiplatelet activity was assessed following oral administration at a dose of 1 mg/kg to dogs in the presence of 10 uM of ADP and 1 uM of epinephrine at 200 min. Format: functional. As to conditions: Canis lupus familiaris. In short, it runs like this:
as §2

Molecules are shown by their SMILES. pIC50: −log10 of the molar value. Where a SMILES comes first, the peptide text is derived from it. Bridges are numbered along the chain shown (N, C = ends).

`C[C@@H](CC(=O)O)NC(=O)CN1CCC[C@@H](CCC2CCNCC2)C1=O`: the negative logarithm of the IC50 (pIC50) in the test listed under Homo sapiens [1] is 5.11.

As for `C[C@H](CC(=O)O)NC(=O)CN1CCC[C@@H](CCC2CCNCC2)C1=O`, the inhibition in vivo at 1 mg/kg in the test with Canis familiaris [2] amounted to 96%; with Canis familiaris [3] it was 91%; in the test with Canis familiaris [6], 86%; with Canis familiaris [7], 67%; in the test on Canis familiaris [9], 50%; in the test on Canis familiaris [10], 75%. Moreover, the inhibition in vivo at 1 mg/kg was 0% with Canis familiaris [11]; 78% in the test on Canis familiaris [13]; 90% in the test with Canis familiaris [18]; 96% in the test on Canis familiaris [19]; 94% in the test on Canis familiaris [20]; 54% with Canis familiaris [22]. Further, the inhibition in vivo at 1 mg/kg in the test on Canis familiaris [23] worked out at 2%; with Canis familiaris [24], 79%; with Canis familiaris [26], 72%; in the test on Canis familiaris [27], 31%; in the test on Canis familiaris [29], 81%; in the test with Canis familiaris [30], 79%. The inhibition in vivo at 1 mg/kg with Canis familiaris [31] came out at 3%; with Canis familiaris [32], 93%; in the test with Canis familiaris [33] it was 63%; with Canis familiaris [34], 0%; with Canis familiaris [35] it was 48%; in the test on Canis familiaris [36], 94%. The pIC50 in the test filed under Canis familiaris [4] was 7.39; in the test listed under Homo sapiens [5] it was 7.17; in [8], 7.40; in the test listed under Homo sapiens [12], 7.64; in the test listed under Homo sapiens [14], 7.44; in the test filed under Homo sapiens [15] it was 7.49. Besides, the pIC50 is 7.38 in test [16], 7.57 in the test filed under Homo sapiens [17], 7.40 in the test listed under Canis familiaris [21] and 7.49 in the test filed under Homo sapiens [1]. The Delta in the test listed under Canis familiaris [25] was -0.5% [middle of 10 runs]. The same molecule gave a Platelet count in the test filed under Canis familiaris [28] of 322000 µL⁻¹.

Regarding `O=C(O)CCNC(=O)CN1CCC[C@@H](CCC2CCNCC2)C1=O`, the negative logarithm of the IC50 (pIC50) in the test listed under Homo sapiens [1] is 7.08.

For the molecule `O=C(O)CCNC(=O)CNC(=O)CCCC1CCNCC1`, the pIC50 in the test listed under Homo sapiens [1] is 5.08.

For `CC(=O)N[C@H]1CSSC[C@@H](C(=O)O)NC(=O)[C@H](CC(=O)O)NC(=O)CNC(=O)[C@H](CCCN=C(N)N)NC1=O` (Ac-CRGDC-OH; disulfide 1-5), in the test listed under Homo sapiens [1], the pIC50 was 6.17.
